In article PMC2761767 (Journal of medicinal chemistry, 2009):
Read-outs that look alike come from different tables or passages of the source.

Assays:
[1] = system: HCT-116 (colon cancer) cells; assay: MTT cytotoxicity assay, HCT-116; assay type: cell-based, human; settings: read-out: IC50, in vitro cytotoxicity, HCT-116, HCT-116 cells
Hep 3B (hepatoma) cells = assay: MTT cytotoxicity assay, Hep 3B; assay type: cell-based, human; settings: read-out: IC50, in vitro cytotoxicity, Hep 3B, Hep 3B cells
[2] = system: KB (epidermoid carcinoma of the nasopharynx) cells; assay: SRB cytotoxicity assay, KB; assay type: cell-based, human; settings: read-out: IC50, in vitro cytotoxicity, KB
Outline: (§1)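 Cells exposed to test compound or DMSO vehicle for the stated periods, then fixed with 10% TCA. Staining used 0.4% (w/v) sulforhodamine B in 1% acetic acid, with unbound dye washed out in 1% acetic acid. Bound dye was dissolved in 10 mM Trizma base and absorbance read at 515 nm. IC50 taken from the resulting absorbance data.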

HL-60 (leukemia) cells = assay: MTT cytotoxicity assay, HL-60; assay type: cell-based, human; settings: read-out: IC50, in vitro cytotoxicity, HL-60, HL-60 cells
[3] = system: DU145 (prostate cancer) cells; assay: SRB cytotoxicity assay, DU145; assay type: cell-based, human; settings: read-out: IC50, in vitro cytotoxicity, DU145
Outline: as §1

[4] = system: A549 (non-small cell lung carcinoma) cells; assay: SRB cytotoxicity assay, A549; assay type: cell-based, human; settings: read-out: IC50, in vitro cytotoxicity, A549
Outline: as §1

[5] = system: KB-VIN (p-glycoprotein-expressing epidermoid carcinoma of the nasopharynx) cells; assay: SRB cytotoxicity assay, KB-VIN; assay type: cell-based, human; settings: read-out: IC50, in vitro cytotoxicity, Kb-VIN, KB-VIN cells (vincristine-resistant)
Outline: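 For A549, KB, KB-VIN and DU145, an SRB assay was used. Cells were exposed to the test compound or DMSO, fixed with 10% TCA and stained with 0.4% (w/v) SRB in 1% acetic acid. Unbound dye was washed out with 1% acetic acid, bound dye solubilized in 10 mM Trizma base, and absorbance read at 515 nm.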

[6] = system: HL-60, HCT-116, H226, A549, Hep G2 and A498 cancer cell lines; assay: Cytotoxicity of deacetylated amides 46-53; assay type: cell-based; settings: read-out: IC50 values, cytotoxicity
[7] = mice model, unpublished data
tubulin = assay: Inhibition of [3H]colchicine binding to tubulin; settings: 1 µM tubulin, 5 µM [3H]colchicine, 10 min at 37 °C; for Inhibition of Colchicine Binding % inhibition at tested concentration, 1 µM: 1 µM inhibitor; for Inhibition of Colchicine Binding % inhibition at tested concentration, 5 µM: 5 µM inhibitor
[8] = system: seven human cancer cell lines (HL-60, HCT-116, A549, Hep 3B, KB, KB-VIN, DU145); assay: In vitro cytotoxicity, all seven cancer cell lines together; assay type: cell-based; settings: read-out: IC50 values, range over all seven cancer cell lines
[9] = system: 60 human tumor cell lines; assay: NCI screening against 60 human tumor cell lines; assay type: cell-based
[10] = ip, once weekly for 3 courses; prior in vivo study; cited from earlier work
OVCAR-3 xenograft = settings: ip, once weekly for 3 courses, cited from earlier work

| Compound | IC50 [1] | IC50 (Hep 3B (hepatoma) cells) | IC50 [2] | IC50 (HL-60 (leukemia) cells) | IC50 [3] | IC50 [4] | IC50 [5] | other results |
| --- | --- | --- | --- | --- | --- | --- | --- | --- |
| 2-(2-Naphthalenyl)-6,7-methylenedioxyquinolin-4-one [Compound 40] | > 1 µM | > 1 µM | > 1 µM | 0.5 µM | > 1 µM | > 1 µM | > 1 µM |  |
| 2-(4-Quinolinyl)-6,7-methylenedioxyquinolin-4-one [Compound 41] | > 5 µM | > 5 µM | > 5 µM | > 5 µM | > 5 µM | > 5 µM | > 5 µM |  |
| O=C(Nc1ccc2c(c1)OCO2)c1ccc2ccccc2c1 [Compound 50, N-(1,3-Benzodioxol-5-yl)naphthalene-2-carboxamide] |  |  |  |  |  |  |  | IC50 [6]: > 10 µM |
| 2-(3-Quinolinyl)-6,7-methylenedioxyquinolin-4-one [Compound 42] | > 0.1 µM | > 0.1 µM | > 0.1 µM | > 0.1 µM | > 0.1 µM | > 0.1 µM | > 0.1 µM |  |
| 2-(2-Benzo[b]furyl)-6,7-methylenedioxyquinolin-4-one [Compound 38] | > 1 µM | > 1 µM | > 1 µM | > 1 µM | > 1 µM | > 1 µM | > 1 µM |  |
| O=C(Nc1ccc2c(c1)OCO2)c1cccc2ncccc12 [Compound 53, N-(1,3-Benzodioxol-5-yl)quinoline-5-carboxamide] |  |  |  |  |  |  |  | IC50 [6]: > 10 µM |
| O=C(Nc1ccc2c(c1)OCO2)c1csc2ccccc12 [Compound 46, N-(1,3-Benzodioxol-5-yl)-1-benzothiophene-3-carboxamide] |  |  |  |  |  |  |  | IC50 [6]: > 10 µM |
| 2-(2-Quinolinyl)-6,7-methylenedioxyquinolin-4-one [Compound 43] | > 5 µM | > 5 µM | > 5 µM | > 5 µM | > 5 µM | > 5 µM | > 5 µM |  |
| O=P([O-])(O)Oc1cc(-c2ccccc2F)nc2cc3c(cc12)OCO3.[Na+] [CHM-1-P-Na] |  |  |  |  |  |  |  | Metabolism of the 6,7-methylenedioxy moiety [7]: metabolized to an ortho-quinone |
| 2-(1-Naphthalenyl)-6,7-methylenedioxyquinolin-4-one [Compound 39] | 0.07 µM | 0.07 µM | 0.13 µM | 0.07 µM | 0.13 µM | 0.13 µM | 0.19 µM | Inhibition of Colchicine Binding % inhibition at tested concentration, 1 µM (tubulin): 33%; Inhibition of Colchicine Binding % inhibition at tested concentration, 5 µM (tubulin): 67%; IC50 [8]: 0.07 to 0.19 µM |
| 2-(3-Benzo[b]furyl)-6,7-methylenedioxyquinolin-4-one [Compound 37] | 0.05 µM | 0.09 µM | 1.05 µM | 0.03 µM | 1.87 µM | 2.98 µM | 0.59 µM | Inhibition of Colchicine Binding % inhibition at tested concentration, 1 µM (tubulin): 39%; Inhibition of Colchicine Binding % inhibition at tested concentration, 5 µM (tubulin): 51%; Growth inhibition, NCI preliminary screening ([9]; HCC-2998, KM-12, SF-539, SNB-75, SK-MEL-5, IGROV1, OVCAR-3): significantly inhibited the growth; Cytotoxicity against leukemia cell lines, NCI preliminary screening ([9]; many leukemia cell lines (Figure 5)): potent selective cytotoxicity |
| 2-(2-fluorophenyl)-6,7-methylenedioxyquinolin-4-one [CHM-1] |  |  |  |  |  |  |  | Maximum tolerated dose (MTD) [10]: > 200 mg/kg; Extension of life span of tumor-bearing mice (OVCAR-3 xenograft; 79 mg/kg): 79%; Extension of life span of tumor-bearing mice (OVCAR-3 xenograft; 134 mg/kg): 133%; Extension of life span of tumor-bearing mice (OVCAR-3 xenograft; 200 mg/kg): 124% |
| O=C(Nc1ccc2c(c1)OCO2)c1ccnc2ccccc12 [Compound 51, N-(1,3-Benzodioxol-5-yl)quinoline-4-carboxamide] |  |  |  |  |  |  |  | IC50 [6]: > 10 µM |
| 2-(3-Benzo[b]thienyl)-6,7-methylenedioxyquinolin-4-one [Compound 1] | 0.14 µM | 0.06 µM | > 0.25 µM | 0.17 µM | > 0.25 µM | > 0.25 µM | > 0.25 µM | Inhibition of Colchicine Binding % inhibition at tested concentration, 1 µM (tubulin): 25%; Inhibition of Colchicine Binding % inhibition at tested concentration, 5 µM (tubulin): 61% |
| 2-(1-Anthracenyl)-6,7-methylenedioxyquinolin-4-one [Compound 45] | 1.6 µM | 2.2 µM |  | 0.53 µM |  |  |  |  |
| 2-(2-Benzo[b]thienyl)-6,7-methylenedioxyquinolin-4-one [Compound 36] | > 1 µM | > 1 µM | > 1 µM | > 1 µM | > 1 µM | > 1 µM | > 1 µM |  |
| 2-(5-Quinolinyl)-6,7-methylenedioxyquinolin-4-one [Compound 44] | > 10 µM | > 10 µM | > 10 µM | > 10 µM | > 10 µM | > 10 µM | > 10 µM |  |
| COc1cccc(-c2cc(O)c3cc(N4CCCC4)ccc3n2)c1 [B, 2-(3-methoxyphenyl)-6-pyrrolinylquinolin-4-one] |  |  |  |  |  |  |  | Maximum tolerated dose (MTD) [10]: 25 mg/kg; Antitumor activity against the OVCAR-3 xenograft model (OVCAR-3 xenograft; at MTD 25 mg/kg, prior in vivo study): moderate antitumor activity |
